Hits are enriched below; roughly 12% of the tested compounds scored in any of these assays.
Diaphorase inh: counter-screen for diaphorase-based assays: diaphorase inhibitors and chemical oxidizers. diaphorase resazurin-to-resorufin fluorescence, NADH, 16 min; bacterial (C. kluyveri) enzyme, not human. 0.69% of 190,000 active. AID 1217. inhibition, % at 20 µM;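 active = primary screen inhibition at 20 µM above a set limit, cut at about 50% in these data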
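Test system: diaphorase enzyme from Clostridium kluyveri; amount: diaphorase at 0.14 U/mL in enzyme working solution; detection: fluorescence of resorufin formed from resazurin, Ex 544/Em 590 nm; times: reaction incubation of 16 min at room temperature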
Lmaj promast: reduces viability of Leishmania major promastigotes; 9% of 200,000 active; resazurin fluorescence viability; AID 1063; inhibition, % at 10 µM; in the data active = inhibition above about 50%;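 also: promastigotes grown with compound for 44 hours at 28 °C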
WT yeast gro inh: growth inhibition of WT yeast, mitochondrial fusion screen. 2.1% of 190,000 active. AID 1362. mitochondrial fusion phenotypic screen, WT strain. inhibition, % at 10 µM; in the data active = inhibition above about 58%; tested in S. cerevisiae
ROMK mod: modulators of human ROMK potassium channel; P48048; 2% of 130,000 active; B-score at 10 µM; Tet-inducible ROMK, thallium flux fluorescence; actives lie on both sides;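 active = signal ratio slope over the read window, or its plate-corrected B-score, at least 3 SD from the plate mean, either direction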;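 also: B-score of the F/F0 ratio slope over 7 to 12 s after thallium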
Diaphorase act: counter-screen for diaphorase-based assays: diaphorase activators and chemical reducers; activation factor at 20 µM; 0.005% of 190,000 active; Diaphorase/resazurin coupled assay, resorufin fluorescence, 16 min; active compounds read high; 1 = vehicle wells, 0 = NADH-free wells; AID 1229;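 active = diaphorase activity raised at least twofold by the compound at 20 µM; inactive = activation factor below 2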
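Material: Clostridium kluyveri diaphorase, purified enzyme; Quantity: enzyme 0.07 U/mL final; Medium: HEPES pH 7.4 buffer with MgCl2 and Tween 20; Dosing: single compound dose of 20 µM, 1% DMSO final; Schedule: 16 min reaction at room temperature; Measured by: red resorufin fluorescence at 544/590 nm excitation/emission.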
KCC2 mod: modulators of human KCC2 chloride dependent transport; 2.2% of 190,000 active; B-score of Tl+ flux slope (higher = more flux/activation; lower = inhibition) at 10 µM; KCC2 cells, thallium flux FluoZin-2 fluorescence; Q9H2X9; AID 1456;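 active = thallium flux slope and its plate-corrected score both differing from the plate sample mean at a set confidence after two filtering rounds, in either direction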;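 also: slope of fluorescence scaled to starting intensity during 10 to 20 s after thallium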
Target sequence (Q9H2X9 whole entry, looked up): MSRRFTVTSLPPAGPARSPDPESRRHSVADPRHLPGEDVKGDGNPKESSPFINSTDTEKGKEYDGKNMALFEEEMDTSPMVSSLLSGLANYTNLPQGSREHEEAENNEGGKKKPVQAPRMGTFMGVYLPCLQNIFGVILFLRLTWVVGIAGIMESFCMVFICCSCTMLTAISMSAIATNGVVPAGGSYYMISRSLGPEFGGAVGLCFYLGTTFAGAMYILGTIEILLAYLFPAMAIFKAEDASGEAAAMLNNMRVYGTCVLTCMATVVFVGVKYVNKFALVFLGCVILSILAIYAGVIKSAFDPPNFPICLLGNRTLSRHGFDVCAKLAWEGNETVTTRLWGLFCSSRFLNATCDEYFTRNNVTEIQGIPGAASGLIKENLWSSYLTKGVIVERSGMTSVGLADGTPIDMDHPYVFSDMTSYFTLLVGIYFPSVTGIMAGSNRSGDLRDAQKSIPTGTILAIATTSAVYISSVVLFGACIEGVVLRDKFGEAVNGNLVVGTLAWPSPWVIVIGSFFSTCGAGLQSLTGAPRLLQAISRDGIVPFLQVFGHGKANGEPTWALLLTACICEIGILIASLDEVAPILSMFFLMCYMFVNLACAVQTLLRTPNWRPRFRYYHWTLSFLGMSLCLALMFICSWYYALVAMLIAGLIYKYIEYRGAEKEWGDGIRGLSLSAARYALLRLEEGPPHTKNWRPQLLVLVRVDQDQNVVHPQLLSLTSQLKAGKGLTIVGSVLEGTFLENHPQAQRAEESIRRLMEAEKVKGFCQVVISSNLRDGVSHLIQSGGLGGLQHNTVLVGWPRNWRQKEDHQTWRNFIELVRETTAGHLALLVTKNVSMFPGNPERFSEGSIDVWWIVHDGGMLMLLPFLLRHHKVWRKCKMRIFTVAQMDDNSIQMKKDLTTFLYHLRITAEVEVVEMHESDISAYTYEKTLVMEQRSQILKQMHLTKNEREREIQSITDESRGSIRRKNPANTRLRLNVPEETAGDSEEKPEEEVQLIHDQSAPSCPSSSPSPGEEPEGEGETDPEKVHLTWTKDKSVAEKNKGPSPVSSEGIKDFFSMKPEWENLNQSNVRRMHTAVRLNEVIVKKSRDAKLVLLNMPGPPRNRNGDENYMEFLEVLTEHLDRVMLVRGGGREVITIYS
Large screens that a line does not name were inactive.

CCc1cc2ccc(C)cc2nc1SCC(=O)Nc1cc(C)on1	none (no result: ROMK mod, KCC2 mod)
COc1ccc(N2CCN(Cc3nnnn3C3CCCCC3)CC2)cc1	none
CC(C)(C)C(=O)NC(=S)NNC(=O)c1ccc(-c2ccccc2)cc1	Lmaj promast 96.6, WT yeast gro inh 67.5, ROMK mod 6.09, KCC2 mod 86.6
CCCCNC(=S)NCCN1CCN(C(=S)NCCCC)CC1	none
COC(=O)c1ccc(NC(=O)CN(c2ccc3c(c2)OCO3)S(C)(=O)=O)cc1	Lmaj promast 64.3
S=c1[nH]nc(-c2ccc3ccccc3n2)n1-c1ccccc1	none (no result: ROMK mod)
O=[N+]([O-])c1cc(-c2nc(-c3ccncc3)no2)cc([N+](=O)[O-])c1	Lmaj promast 94
CC1CCCN(C(=O)C2CCCN(S(=O)(=O)c3cccc4nsnc34)C2)C1 (stereo not given)	none (no result: KCC2 mod)
O=C(Nc1ccc(CN2CCOCC2)cc1)c1ccc(-c2cccc(Cl)c2)o1	Lmaj promast 99 (no result: ROMK mod, KCC2 mod)
Cc1cc(/C=N/NC(=O)c2ccncc2)c(C)n1-c1cccc(C(F)(F)F)c1	none (no result: Diaphorase inh, Lmaj promast, WT yeast gro inh, ROMK mod, Diaphorase act)
NC(=O)c1ccsc1NC(=O)c1ccc(S(=O)(=O)N2CCCC2)cc1	Lmaj promast 56
CC1CCCN(c2ccc(C(=O)Nc3ccc4c(c3)OCO4)cc2[N+](=O)[O-])C1 (stereo not given)	Lmaj promast 97
CCCn1nnnc1NC(=O)c1ccc(C)cc1Cl	none (no result: ROMK mod)
COc1ccc(-c2csc(C3=C(O)CN(Cc4ccc(Cl)cc4)C3=N)n2)cc1OC	Lmaj promast 58
COc1ccc2ccccc2c1/C=N/NC(=S)Nc1cc(S(=O)(=O)N2CCOCC2)ccc1N1CCOCC1	none (no result: ROMK mod)
CCc1ccc(OCC(=O)NCCN(C)C)c(Br)c1	Lmaj promast 96 (no result: KCC2 mod)
Cc1nc(N2CCCCC2)c2c(C)c(C(=O)Nc3ccccc3C(F)(F)F)sc2n1	WT yeast gro inh 66
CN(C)S(=O)(=O)c1cc(NC(=O)COC(=O)C2CSC3(C)CCC(=O)N23)ccc1Cl (stereo not given)	none (no result: ROMK mod)
CC(=O)c1ccc(OCC(O)CN2C(C)CCCC2C)cc1 (stereo not given)	Lmaj promast 71.9 (no result: ROMK mod, KCC2 mod)
Cc1cc([N+](=O)[O-])nn1CCCC(=O)Nc1cc(Oc2ccccc2)cc([N+](=O)[O-])c1	none
CC(C)(C)c1ccc(C2(C)NC(=O)N(CC(=O)NCc3cccs3)C2=O)cc1 (stereo not given)	Lmaj promast 69
c1cncc(CNC2CCCc3ccccc32)c1 (stereo not given)	none (no result: ROMK mod)
CCN(CC)S(=O)(=O)c1ccc(OC)c(NC(=S)Nc2cccc(C)c2C)c1	Lmaj promast 97
CC(/C=C/c1ccco1)=N\NC(=O)CNc1ccc2ccccc2c1	Diaphorase inh 56 (no result: ROMK mod)
CCN(CC)S(=O)(=O)c1ccc(NC(=O)COC(=O)CCc2cc(OC)c(OC)c(OC)c2)cc1	none (no result: ROMK mod)
COc1cc2[nH]c(=O)n(Cc3ccccc3Cl)c(=O)c2cc1OC	none (no result: ROMK mod)
CC(C)(C)C(=O)NC(Nc1cccc2cccnc12)C(Cl)(Cl)Cl (stereo not given)	Lmaj promast 55 (no result: KCC2 mod)
O=C(NCCc1ccccc1)N1c2ccccc2Sc2ccccc21	ROMK mod 1.8
Cc1ccc(C(=O)NNC(=S)NC(=O)COc2ccccc2)cc1	WT yeast gro inh 84.2, ROMK mod 6.61, KCC2 mod 94.8
COc1ccc(NS(=O)(=O)c2cc(NC(=O)c3cnc(C)cn3)ccc2N2CCCC2)cc1	Lmaj promast 95.3 (no result: ROMK mod)
CCc1c(C)sc(NC(=O)c2cc(C)on2)c1C#N	none
Cc1occc1-c1nnc(SCC(=O)N(C)C)o1	none (no result: KCC2 mod)
O=C(c1ccc2c(c1)OCCO2)C1CCN(C(=O)c2ccc(F)c(F)c2)CC1	Lmaj promast 57.0 (no result: ROMK mod)
Cn1cnc([N+](=O)[O-])c1Sc1nc2ccccc2[nH]1	none (no result: Diaphorase inh, Lmaj promast, WT yeast gro inh, ROMK mod, Diaphorase act)
COc1ccc(C2/C=C\CN(CC(C)(C)C)CC(=O)N2Cc2ccc(F)cc2)cc1 (stereo not given)	none (no result: Diaphorase inh, Lmaj promast, WT yeast gro inh, ROMK mod, Diaphorase act)
Cc1cc(N2CCCCC2)nc(N)n1	Lmaj promast 52.4 (no result: ROMK mod)
Cc1cc(NCCC(C)C)n2nc(C)c(-c3ccccc3)c2n1	WT yeast gro inh 72 (no result: ROMK mod)
CC(=O)NC1(C(=O)O)CCCC1	none (no result: Diaphorase inh, Lmaj promast, WT yeast gro inh, ROMK mod, Diaphorase act)
CCOC(=O)c1c(NC(C)=O)sc2c(OC)c(Br)ccc12	none (no result: WT yeast gro inh, KCC2 mod)
Cc1ccc(NS(=O)(=O)c2ccc(NC(=O)[C@@H]3CCCC[C@@H]3C(=O)O)cc2)c(C)c1	none (no result: ROMK mod, KCC2 mod)
CCCOc1cc(CN2CCCCC2)cc(C(C)=O)c1	Lmaj promast 52.4
CC(C)NC(=S)N/N=C1\CCCCC1C1CCCCC1 (stereo not given)	Lmaj promast 100
Cn1c(=O)c2c(nc(Cl)n2CC(=O)N2CCCCC2)n(C)c1=O	none
Cc1cc(NC(=O)c2ccc(S(=O)(=O)N3CCOCC3)cc2)no1	Lmaj promast 54.3
CC(=O)c1ccc(N2CCN(C(=O)COc3ccccc3F)CC2)c(F)c1	none
CCc1cccc(OCCCCNCCO)c1	Lmaj promast 91.3
Cc1ccnc(SCCn2c(N3CC(C)CC(C)C3)nc3c2c(=O)n(C)c(=O)n3C)n1 (stereo not given)	Diaphorase inh 51, Lmaj promast 58 (no result: ROMK mod, KCC2 mod)
CCOc1ccc(-n2c(C)cc(C(=O)CCl)c2C)cc1	Lmaj promast 100
COC(=O)c1ccc(C(=O)OC)c(NC(=S)N2CCC(C)CC2)c1	none
COc1nnc(-c2ccccc2)s1	none
CN(Cc1ccccc1)S(=O)(=O)c1ccccc1[N+](=O)[O-]	none (no result: ROMK mod, KCC2 mod)
CC(=C1C(=O)c2ccccc2C1=O)N1CCN(C/C=C/c2ccccc2)CC1	Lmaj promast 83
Cc1ccnc(NC(=O)c2cccc(NS(=O)(=O)c3ccccc3C)c2)c1	Lmaj promast 91.1 (no result: ROMK mod)
CC1(C(=O)O)CCC(C(=O)N2CCOCC2)C1(C)C (stereo not given)	none (no result: KCC2 mod)
COc1ccc(N(CC(=O)Nc2ccc3c(c2)OCO3)S(=O)(=O)c2ccccc2)c(OC)c1	Lmaj promast 71.0 (no result: KCC2 mod)
Cc1ccc2c(c1)C(=C(C#N)C#N)C(=O)N2CCN1CCCCC1	none (no result: Diaphorase inh, Lmaj promast, WT yeast gro inh, Diaphorase act)
S=C1NC(C23CC4CC(CC(C4)C2)C3)=CC(c2ccc3c(c2)OCO3)N1 (stereo not given)	WT yeast gro inh 77
Cc1c(C)n(CC(O)CN2C(=O)c3ccccc3S2(=O)=O)c2ccccc12 (stereo not given)	none (no result: KCC2 mod)
Cc1cc(S(=O)(=O)N2CCN(C(=O)CCC(=O)N3CCOCC3)CC2)ccc1Br	none (no result: Diaphorase inh, Lmaj promast, WT yeast gro inh, ROMK mod, Diaphorase act)
CC(C)(C)[C@@H]1C=C(C(=O)Nc2ccccc2)O[C@H](OCc2ccc(CO)cc2)C1	Lmaj promast 99 (no result: ROMK mod)
S=C(c1ccc2c(c1)OCO2)N1CCCCCC1	none (no result: ROMK mod)
Cc1ccc(-c2nc(N)sc2-c2ccc(C)cc2)cc1	WT yeast gro inh 80
O=C(CNC(c1ccccc1)c1ccccc1)Nc1ccccc1-c1ccccc1	none (no result: ROMK mod)
O=C(Nc1ccncc1)c1ccc2c(c1)S(=O)(=O)c1ccccc1C2=O	Lmaj promast 100
